Source: ChEMBL document CHEMBL4130566, “χ-Space Screening of Dermorphin-Based Tetrapeptides through Use of Constrained Arylazepinone and Quinolinone Scaffolds” (ACS Med Chem Lett, 2017)
Square brackets hold non-standard residues; d marks the D form. Peptide text beside a SMILES is read from it.

Experiments:
[1] = molecular target: Mu-type opioid receptor (Cavia porcellus) (UniProt P97266); test: Antagonist activity at mu-opioid receptor in guinea pig ileum assessed as inhibition of TAPP-induced reduction in electrically stimulated contractions; type: functional
Sequence of Mu-type opioid receptor (Cavia porcellus) (P97266 whole entry): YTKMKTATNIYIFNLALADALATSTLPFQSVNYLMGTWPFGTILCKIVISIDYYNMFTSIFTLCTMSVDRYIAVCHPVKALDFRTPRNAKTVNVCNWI

[2] = molecular target: Delta-type opioid receptor (Mus musculus) (UniProt P32300); test: Antagonist activity at delta-type opioid receptor in mouse vas deferens assessed as inhibition of DPDPE-induced electrically stimulated contractions; type: functional
Sequence of Delta-type opioid receptor (Mus musculus) (P32300 whole entry): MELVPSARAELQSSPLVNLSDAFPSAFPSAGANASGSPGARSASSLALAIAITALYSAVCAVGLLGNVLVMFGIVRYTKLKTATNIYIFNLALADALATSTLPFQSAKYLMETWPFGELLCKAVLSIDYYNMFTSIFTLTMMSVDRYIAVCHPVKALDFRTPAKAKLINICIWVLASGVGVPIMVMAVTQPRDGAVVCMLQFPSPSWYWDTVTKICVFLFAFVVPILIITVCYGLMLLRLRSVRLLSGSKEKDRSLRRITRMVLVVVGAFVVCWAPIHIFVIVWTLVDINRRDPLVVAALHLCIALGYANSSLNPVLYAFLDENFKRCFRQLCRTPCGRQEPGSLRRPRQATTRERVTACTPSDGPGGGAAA

Mu-type opioid receptor [3] = molecular target: T1, Mu-type opioid receptor (Rattus norvegicus, UniProt P33535); test: Displacement of [3H]-CTOP from Mu-type opioid receptor in Sprague-Dawley rat brain homogenate after 180 mins by scintillation counting
T1 sequence (P33535 whole entry): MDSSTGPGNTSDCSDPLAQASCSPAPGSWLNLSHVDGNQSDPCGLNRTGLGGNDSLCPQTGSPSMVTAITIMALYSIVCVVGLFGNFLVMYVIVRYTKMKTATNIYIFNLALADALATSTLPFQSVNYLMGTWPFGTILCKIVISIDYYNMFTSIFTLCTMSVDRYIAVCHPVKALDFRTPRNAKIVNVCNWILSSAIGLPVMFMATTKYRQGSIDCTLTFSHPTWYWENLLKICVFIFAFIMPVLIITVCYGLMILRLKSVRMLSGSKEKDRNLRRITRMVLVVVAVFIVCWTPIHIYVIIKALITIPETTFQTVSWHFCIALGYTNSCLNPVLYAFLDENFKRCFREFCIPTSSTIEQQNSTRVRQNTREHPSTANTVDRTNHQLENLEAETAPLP

[4] = molecular target: T2, Delta-type opioid receptor (Rattus norvegicus, UniProt P33533); test: Displacement of [H][p-ClPhe4]-DPDPE from delta-type opioid receptor in Sprague-Dawley rat brain homogenates after 180 mins by scintillation counting
T2 sequence (P33533 whole entry): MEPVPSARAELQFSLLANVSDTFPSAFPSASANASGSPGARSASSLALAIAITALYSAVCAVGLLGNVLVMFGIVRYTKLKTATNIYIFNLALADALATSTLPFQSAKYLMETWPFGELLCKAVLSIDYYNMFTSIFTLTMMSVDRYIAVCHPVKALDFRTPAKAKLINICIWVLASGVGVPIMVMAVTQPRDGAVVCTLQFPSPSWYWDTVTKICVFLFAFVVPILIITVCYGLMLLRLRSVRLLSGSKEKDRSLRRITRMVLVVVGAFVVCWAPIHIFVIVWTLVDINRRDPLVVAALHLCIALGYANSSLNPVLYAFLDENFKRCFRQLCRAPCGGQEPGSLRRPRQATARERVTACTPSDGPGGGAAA

Mu-type opioid receptor [5] = molecular target: T3, Mu-type opioid receptor (Cavia porcellus, UniProt P97266); test: Agonist activity at mu-opioid receptor in Hartley guinea pig ileum assessed as inhibition of electrically induced contractions after 3 mins post dose; type: functional
T3 sequence (P97266 whole entry): as the sequence (P97266 whole entry) above
Method in brief: (§1)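 Guinea pig ileum (GPI) serves as the MOP-representative tissue and mouse vas deferens (MVD) as the DOP-representative tissue. Values are reported as IC50.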

[6] = molecular target: T4, Delta-type opioid receptor (Mus musculus, UniProt P32300); test: Agonist activity at delta-type opioid receptor in ICR mouse vas deferens assessed as […] of electrically stimulated contractions after 3 mins post dose; type: functional
T4 sequence (P32300 whole entry): as the sequence (P32300 whole entry) above

Mu-type opioid receptor [7] = molecular target: Mu-type opioid receptor (Homo sapiens, UniProt P35372); test: Binding affinity to Mu-type opioid receptor (unknown origin)
Sequence of Mu-type opioid receptor (Homo sapiens, UniProt P35372) (P35372 whole entry): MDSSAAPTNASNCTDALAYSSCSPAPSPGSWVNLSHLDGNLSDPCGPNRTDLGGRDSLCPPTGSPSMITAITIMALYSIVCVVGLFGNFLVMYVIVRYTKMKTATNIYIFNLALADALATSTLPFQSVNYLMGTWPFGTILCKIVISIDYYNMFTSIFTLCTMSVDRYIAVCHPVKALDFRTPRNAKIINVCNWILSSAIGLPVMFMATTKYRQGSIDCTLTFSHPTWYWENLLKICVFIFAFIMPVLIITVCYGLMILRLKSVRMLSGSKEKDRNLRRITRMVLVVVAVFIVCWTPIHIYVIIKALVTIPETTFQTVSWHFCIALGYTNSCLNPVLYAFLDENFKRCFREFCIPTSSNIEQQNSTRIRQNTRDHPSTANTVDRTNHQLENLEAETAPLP

[8] = molecular target: Delta-type opioid receptor (Homo sapiens, UniProt P41143); test: Binding affinity to delta-type opioid receptor (unknown origin)
Sequence of Delta-type opioid receptor (Homo sapiens, UniProt P41143) (P41143 whole entry): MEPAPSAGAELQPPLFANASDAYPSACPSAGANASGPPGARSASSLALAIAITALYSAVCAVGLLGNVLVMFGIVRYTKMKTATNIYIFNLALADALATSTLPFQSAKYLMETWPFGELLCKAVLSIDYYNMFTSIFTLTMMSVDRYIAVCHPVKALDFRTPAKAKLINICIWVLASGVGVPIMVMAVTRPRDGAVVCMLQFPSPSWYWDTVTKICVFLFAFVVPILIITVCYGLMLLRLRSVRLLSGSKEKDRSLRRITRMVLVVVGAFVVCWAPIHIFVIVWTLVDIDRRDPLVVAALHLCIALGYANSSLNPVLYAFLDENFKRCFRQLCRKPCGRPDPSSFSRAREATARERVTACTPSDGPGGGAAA

Mu-type opioid receptor [9] = molecular target: Mu-type opioid receptor (Mus musculus, UniProt P42866); test: Displacement of [125I]-DAMGO from mouse FLAG-tagged Mu-type opioid receptor expressed in HEK293 cell membranes after 60 mins by gamma counting analysis
Sequence of Mu-type opioid receptor (Mus musculus, UniProt P42866) (P42866 whole entry): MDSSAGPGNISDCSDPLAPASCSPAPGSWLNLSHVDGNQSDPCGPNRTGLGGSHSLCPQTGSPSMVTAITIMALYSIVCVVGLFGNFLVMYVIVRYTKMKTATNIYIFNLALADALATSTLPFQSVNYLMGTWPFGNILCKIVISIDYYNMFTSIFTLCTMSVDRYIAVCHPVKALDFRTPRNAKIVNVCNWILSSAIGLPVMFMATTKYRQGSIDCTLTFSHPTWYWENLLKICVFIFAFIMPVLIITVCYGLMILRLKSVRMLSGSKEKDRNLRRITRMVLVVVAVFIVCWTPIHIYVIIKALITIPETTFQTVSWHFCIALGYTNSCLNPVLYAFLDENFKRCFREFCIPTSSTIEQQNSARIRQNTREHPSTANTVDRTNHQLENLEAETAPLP
Method in brief: (§2)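 Competitive radioligand displacement binding in HEK293 cells expressing MOP or DOP. The MOP-selective tracer is [125I]-DAMGO and the DOP-selective tracer is [125I]-Deltorphin II. Values are reported as IC50.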

[10] = molecular target: T4, Delta-type opioid receptor; test: Displacement of [125I]-Deltorphin II from mouse FLAG-tagged delta-type opioid receptor expressed in HEK293 cell membranes after 60 mins by gamma counting analysis; method in brief: as §2
Mu-type opioid receptor [11] = molecular target: T3, Mu-type opioid receptor; test: (§3) Agonist activity at mu-opioid receptor in guinea pig ileum assessed as inhibition of electrically induced contractions; type: functional; method in brief: as §1
[12] = molecular target: T4, Delta-type opioid receptor; test: Agonist activity at delta-type opioid receptor in mouse vas deferens assessed as inhibition of electrically stimulated contractions; type: functional; method in brief: as §1
Mus musculus = organism: Mus musculus; test: Selectivity ratio of IC50 for mouse FLAG-tagged delta-type opioid receptor expressed in HEK293 cell membranes to IC50 for mouse FLAG-tagged Mu-type opioid receptor expressed in HEK293 cell membranes; type: cell-based
[13] = molecular target: Mu-type opioid receptor (Cavia porcellus) (UniProt P97266); test: as §3; type: functional; method in brief: as §1
Mu-type opioid receptor [14] = molecular target: T1, Mu-type opioid receptor; test: Displacement of [3H]naloxone from Mu-type opioid receptor in Sprague-Dawley rat brain membranes; type: cell membranes, Membrane
[15] = molecular target: T2, Delta-type opioid receptor; test: Displacement of [3H][Ile5,6]-deltorphin II from delta-type opioid receptor in Sprague-Dawley rat brain membranes; type: cell membranes, Membrane

SMILES	IC50 (Mu-type opioid receptor [9]) [nM]	IC50 [10] [nM]	IC50 (Mu-type opioid receptor [11]) [nM]	IC50 [12] [nM]	Ratio IC50 (Mus musculus)	also measured
Cc1cc(O)cc(C)c1C[C@H](N)C(=O)N[C@H](C)C(=O)N[C@H]1Cc2cc3ccccc3cc2CN(CC(N)=O)C1=O	–	–	–	–	–	Ke [1]: 5.53 nM; Ke [2]: 360 nM
C[C@@H](NC(=O)[C@@H](N)Cc1ccc(O)cc1)C(=O)N[C@@H](Cc1ccccc1)C(=O)NCC(N)=O (H-Y[dA]FG-NH2)	–	–	–	–	–	IC50 (Mu-type opioid receptor [3]): 36.7 nM; IC50 [4]: 1250 nM; IC50 (Mu-type opioid receptor [5]): 35 nM; IC50 [6]: 263 nM
Cc1cc(O)cc(C)c1C[C@H](N)C(=O)N[C@H](CCCN=C(N)N)C(=O)N[C@H]1Cc2ccccc2CN(CC(N)=O)C1=O	–	–	–	–	–	Ki (Mu-type opioid receptor [7]): 0.15 nM; Ki [8]: 0.6 nM
Cc1cc(O)cc(C)c1C[C@H](N)C(=O)N[C@H](CCCNC(=N)N)C(=O)N[C@H]1Cc2ccc3ccccc3c2CN(CC(N)=O)C1=O	2.19	153	21.4	114	70	–
Cc1cc(O)cc(C)c1C[C@H](N)C(=O)N[C@H](CCCNC(=N)N)C(=O)N[C@H]1Cc2c(ccc3ccccc23)CN(CC(N)=O)C1=O	0.33	1	0.252	1.42	3	–
Cc1cc(O)cc(C)c1C[C@H](N)C(=O)N(C)[C@H](C)C(=O)N[C@H]1Cc2c(ccc3ccccc23)CN(CC(N)=O)C1=O	0.35	1.47	0.43	1.09	4	–
C[C@@H](NC(=O)[C@@H](N)Cc1ccc(O)cc1)C(=O)N[C@@H](Cc1ccccc1)C(=O)NCC(=O)N[C@@H](Cc1ccc(O)cc1)C(=O)N1CCC[C@H]1C(=O)N[C@@H](CO)C(N)=O [DERMORPHIN]	–	–	1.06	–	–	–
Cc1cc(O)cc(C)c1C[C@H](N)C(=O)N[C@H](CCCNC(=N)N)C(=O)N[C@H]1Cc2ccc(Br)cc2CN(CC(N)=O)C1=O	0.76	60.7	–	8.51	80	IC25 [13]: 22 nM
Cc1cc(O)cc(C)c1C[C@H](N)C(=O)N[C@H](CCCNC(=N)N)C(=O)N[C@H]1Cc2ccccc2N(CC(N)=O)C1=O	1.62	630	–	90.5	389	IC35 [13]: 33.7 nM
Cc1cc(O)cc(C)c1C[C@H](N)C(=O)N[C@H](C)C(=O)N[C@H]1Cc2ccc3ccccc3c2CN(CC(N)=O)C1=O	1.78	167	–	–	94	Ke [1]: 2.88 nM; Ke [2]: 306 nM
C[C@@H](NC(=O)[C@@H](N)Cc1ccc(O)cc1)C(=O)N[C@H]1Cc2ccccc2CN(CC(N)=O)C1=O	–	–	50.4	47.1	–	IC50 (Mu-type opioid receptor [14]): 34.4 nM; IC50 [15]: 15.8 nM
Cc1cc(O)cc(C)c1C[C@H](N)C(=O)N[C@H](C)C(=O)N[C@H]1Cc2c(ccc3ccccc23)CN(CC(N)=O)C1=O	0.39	2.07	1.13	0.86	5	–
